“And” between values parts separate entries of the source, which are not always exact repeats. Equal values may be shown once.
Legend:
[1] = target: Estrogen receptor (Bos taurus) (UniProt Q9XSB5+P49884); assay: Relative binding affinity for calf uterine estrogen receptor compared to 17-beta-estradiol (E2); format: protein assay
How it was run: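 Competitive binding in calf uterine cytosol (final protein 3 mg/mL) in Tris-EDTA-NaN3 buffer, pH 7.5. 5 nM [3H]17β-estradiol plus competitor at 10^-9 to 10^-5 M, 18 h at 4 °C. Free ligand removed with dextran-coated charcoal (90 min, 4 °C). Nonspecific binding from 4 μM estradiol. RBA = ratio of estradiol to test molar concentrations giving 50% displacement × 100.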

MDA-MB-231 [2] = assay: Inhibition of hormone-independent MDA-MB 231 mammary tumor cell proliferation at 1*10e-5 M; format: functional, Homo sapiens
How it was run: (§1)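 MDA-MB 231 cells were grown in McCoy 5a medium with 10% NCS and were pre-grown 3 d in microplates before drug medium was added (controls 0.1% DMF). After 2 days of incubation, wells were fixed with 1% glutaraldehyde, stained with 0.02% crystal violet, and read by optical density. T/C (%) was corrected for initial density (vinblastine 10^-7 M). 16 replicates ± SD.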

MDA-MB-231 [3] = assay: Inhibition of hormone-independent MDA-MB 231 mammary tumor cell proliferation at 1*10e-6 M; format: functional, Homo sapiens; how it was run: as §1
MDA-MB-231 [4] = assay: Inhibition of hormone-independent MDA-MB 231 mammary tumor cell proliferation at 1*10e-7 M; format: functional, Homo sapiens; how it was run: as §1
MDA-MB-231 [5] = assay: Inhibition of hormone-independent MDA-MB 231 mammary tumor cell proliferation at 5*10e-6 M; format: functional, Homo sapiens; how it was run: as §1
MCF7 [6] = assay: Inhibition of hormone-sensitive MCF-7 mammary tumor cell proliferation at 1*10e-5 M; format: functional, Homo sapiens
How it was run: (§2)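 MCF-7 cells were grown in modified improved MEM with 10% newborn calf serum at 37 °C and 5% CO2, plated in 96-well plates for 3 d, then given drug medium (controls 0.1% DMF). After 3 days, cells were glutaraldehyde-fixed and crystal violet-stained; T/C = test/control optical density, corrected for initial density (vinblastine 10^-7 M). 16 replicates ± SD.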

MCF7 [7] = assay: Inhibition of hormone-sensitive MCF-7 mammary tumor cell proliferation at 1*10e-6 M; format: functional, Homo sapiens; how it was run: as §2
MCF7 [8] = assay: Inhibition of hormone-sensitive MCF-7 mammary tumor cell proliferation at 1*10e-7 M; format: functional, Homo sapiens; how it was run: as §2
MCF7 [9] = assay: Inhibition of hormone-sensitive MCF-7 mammary tumor cell proliferation at 5*10e-6 M; format: functional, Homo sapiens; how it was run: as §2
[10] = target: T1, Estrogen receptor (Mus musculus) (UniProt O08537+P19785); assay: Percent inhibition of estrone-stimulated uterotrophic effect in mice at 250 ug dose; format: functional
T1 sequence (O08537 whole entry, looked up): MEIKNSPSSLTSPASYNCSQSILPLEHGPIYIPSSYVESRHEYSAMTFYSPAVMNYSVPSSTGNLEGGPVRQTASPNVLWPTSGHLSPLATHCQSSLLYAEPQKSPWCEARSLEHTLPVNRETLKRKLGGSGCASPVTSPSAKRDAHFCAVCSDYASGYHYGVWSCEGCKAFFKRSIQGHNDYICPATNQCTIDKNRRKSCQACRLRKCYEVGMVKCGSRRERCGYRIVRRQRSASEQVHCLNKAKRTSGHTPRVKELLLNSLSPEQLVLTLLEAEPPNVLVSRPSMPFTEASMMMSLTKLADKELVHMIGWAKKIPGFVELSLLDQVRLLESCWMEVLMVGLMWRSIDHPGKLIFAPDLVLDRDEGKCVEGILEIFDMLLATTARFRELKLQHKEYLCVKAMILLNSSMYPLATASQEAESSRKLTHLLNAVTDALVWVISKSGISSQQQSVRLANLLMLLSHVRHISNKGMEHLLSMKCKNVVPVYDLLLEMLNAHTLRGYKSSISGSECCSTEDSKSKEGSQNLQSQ
T1 sequence (P19785 whole entry, looked up): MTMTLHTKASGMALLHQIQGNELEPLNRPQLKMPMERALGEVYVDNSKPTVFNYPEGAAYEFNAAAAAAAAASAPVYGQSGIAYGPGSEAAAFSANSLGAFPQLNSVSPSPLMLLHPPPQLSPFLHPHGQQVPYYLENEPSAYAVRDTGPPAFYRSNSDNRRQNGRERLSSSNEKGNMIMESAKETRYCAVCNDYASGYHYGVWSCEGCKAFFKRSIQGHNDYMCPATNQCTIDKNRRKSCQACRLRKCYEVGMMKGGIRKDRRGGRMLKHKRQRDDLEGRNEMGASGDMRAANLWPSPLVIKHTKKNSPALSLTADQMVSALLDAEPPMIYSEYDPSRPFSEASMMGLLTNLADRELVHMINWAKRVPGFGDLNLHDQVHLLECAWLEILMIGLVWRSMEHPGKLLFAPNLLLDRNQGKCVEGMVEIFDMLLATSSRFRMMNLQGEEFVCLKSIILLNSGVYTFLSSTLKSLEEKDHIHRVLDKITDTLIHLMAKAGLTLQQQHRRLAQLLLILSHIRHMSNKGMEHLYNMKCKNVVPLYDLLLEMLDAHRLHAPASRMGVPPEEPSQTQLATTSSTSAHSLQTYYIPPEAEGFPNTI
How it was run: (§3)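 Antiuterotrophic test in immature female NMRI mice (20 days old). Estrone 0.4 μg was co-injected with the compound in olive oil, sc daily for three days. Uterine dry weight per body weight was read 24 h after the last dose. Inhibition (%) = 100 − [(W_S,T − W_V)/(W_S − W_V) × 100], where W_V is the vehicle control.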

[11] = target: T1, Estrogen receptor (Mus musculus); assay: Percent inhibition of estrone-stimulated uterotrophic effect in mice at 50 ug dose; format: functional; how it was run: as §3
[12] = target: T1, Estrogen receptor (Mus musculus); assay: Percent inhibition of estrone-stimulated uterotrophic effect in mice at 10 ug dose; format: functional; how it was run: as §3
[13] = target: T1, Estrogen receptor (Mus musculus); assay: Percent inhibition of estrone-stimulated uterotrophic effect in mice at 2 ug dose; format: functional; how it was run: as §3
[14] = target: T1, Estrogen receptor (Mus musculus); assay: Anti-uterotrophic effect in mice as uterine weight(mg) relative to body weight(g) at 10 ug dose; format: functional
How it was run: (§4)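 Immature female NMRI mice, 20 days old, groups of six to ten; compound plus standard estrone 0.4 μg in olive oil (100 μL/animal) given sc on three consecutive days. Killed 24 h after last injection; uteri fixed in Bouin solution 2 h, dried at 100 °C for 18 h, weighed. Relative weight = uterine dry weight (mg)/body weight (g) × 100; mean of 6 animals ± SD.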

[15] = target: T1, Estrogen receptor (Mus musculus); assay: Anti-uterotrophic effect in mice as uterine weight(mg) relative to body weight(g) at 2 ug dose; format: functional; how it was run: as §4
[16] = target: T1, Estrogen receptor (Mus musculus); assay: Anti-uterotrophic effect in mice as uterine weight(mg) relative to body weight(g) at 250 ug dose; format: functional; how it was run: as §4
[17] = target: T1, Estrogen receptor (Mus musculus); assay: Uterotrophic effect in mice as uterine weight(mg) relative to body weight(g) at 10 ug dose; format: functional, tissue-based
How it was run: (§5)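 Uterotrophic test: 20-day-old immature female NMRI mice, six to ten per group, received compound alone in olive oil (100 μL/animal) sc on three consecutive days; controls received vehicle. After 24 h, uteri were Bouin-fixed 2 h and dried 18 h at 100 °C. Uterine dry weight (mg)/body weight (g) × 100; mean of 6 ± SD.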

[18] = target: T1, Estrogen receptor (Mus musculus); assay: Uterotrophic effect in mice as uterine weight(mg) relative to body weight(g) at 2 ug dose; format: functional, tissue-based; how it was run: as §5
[19] = target: T1, Estrogen receptor (Mus musculus); assay: Uterotrophic effect in mice as uterine weight(mg) relative to body weight(g) at 250 ug dose; format: functional, tissue-based; how it was run: as §5
[20] = target: T1, Estrogen receptor (Mus musculus); assay: Anti-uterotrophic effect in mice as uterine weight(mg) relative to body weight(g) at 50 ug dose; format: functional; how it was run: as §4
[21] = target: T1, Estrogen receptor (Mus musculus); assay: Uterotrophic effect in mice as uterine weight(mg) relative to body weight(g) at 50 ug dose; format: functional, tissue-based; how it was run: as §5

**Q.** For CCCC1Cc2cc(OC(C)=O)ccc2-c2c(C=O)c3ccc(OC(C)=O)cc3n21 (configuration not stated), which relative binding affinity (RBA) [1] is on record?
**A.** 0.5

**Q.** And the T/C (MDA-MB-231 [2])?
**A.** 14%

**Q.** And the T/C (MDA-MB-231 [3])?
**A.** 31%

**Q.** What about the T/C (MDA-MB-231 [4]) of the same molecule?
**A.** 100%

**Q.** And the T/C (MDA-MB-231 [5])?
**A.** 15%

**Q.** And the T/C (MCF7 [6])?
**A.** 0%

**Q.** What about the T/C (MCF7 [7]) of the same molecule?
**A.** 1%

**Q.** And the T/C (MCF7 [8])?
**A.** 71%

**Q.** And the T/C (MCF7 [9])?
**A.** 0%

**Q.** What about the inhibition [10] of the same molecule?
**A.** 65%

**Q.** And the inhibition [11]?
**A.** 35%

**Q.** What about the inhibition [12] of the same molecule?
**A.** 41%

**Q.** What about the inhibition [13] of the same molecule?
**A.** 39%

**Q.** What about the Relative uterus weight [14] of the same molecule?
**A.** 38.4 and 16.9

**Q.** What about the Relative uterus weight [15] of the same molecule?
**A.** 39.4

**Q.** And the Relative uterus weight [16]?
**A.** 29.5

**Q.** What about the Relative uterus weight [17] of the same molecule?
**A.** 17.1

**Q.** And the Relative uterus weight [18]?
**A.** 20.4

**Q.** What about the Relative uterus weight [19] of the same molecule?
**A.** 17.4

**Q.** What about the Relative uterus weight [20] of the same molecule?
**A.** 40.7

**Q.** With CCC1Cc2cc(OC(C)=O)ccc2-c2c(C=O)c3ccc(OC(C)=O)cc3n21 (configuration not stated) as the molecule, how does the relative binding affinity (RBA) [1] read?
**A.** 1.3

**Q.** And the T/C (MDA-MB-231 [2])?
**A.** 10%

**Q.** And the T/C (MDA-MB-231 [3])?
**A.** 92%

**Q.** What about the T/C (MDA-MB-231 [4]) of the same molecule?
**A.** 101%

**Q.** What about the T/C (MDA-MB-231 [5]) of the same molecule?
**A.** 34%

**Q.** What about the T/C (MCF7 [6]) of the same molecule?
**A.** 0%

**Q.** And the T/C (MCF7 [7])?
**A.** 83%

**Q.** What about the T/C (MCF7 [8]) of the same molecule?
**A.** 89%

**Q.** What about the T/C (MCF7 [9]) of the same molecule?
**A.** 2%

**Q.** What about the inhibition [10] of the same molecule?
**A.** 38%

**Q.** And the inhibition [11]?
**A.** 27%

**Q.** What about the inhibition [12] of the same molecule?
**A.** 14%

**Q.** And the inhibition [13]?
**A.** 17%

**Q.** What about the Relative uterus weight [14] of the same molecule?
**A.** 49

**Q.** And the Relative uterus weight [15]?
**A.** 47.9

**Q.** What about the Relative uterus weight [16] of the same molecule?
**A.** 40.2

**Q.** What about the Relative uterus weight [17] of the same molecule?
**A.** 17.7

**Q.** And the Relative uterus weight [18]?
**A.** 15.9

**Q.** And the Relative uterus weight [19]?
**A.** 22.8

**Q.** And the Relative uterus weight [21]?
**A.** 18.2

**Q.** And the Relative uterus weight [20]?
**A.** 44.2

**Q.** Which results are given for CC(=O)Oc1ccc2c(c1)CC(C)n1c-2c(C=O)c2ccc(OC(C)=O)cc21 (configuration not stated)?
**A.** relative binding affinity (RBA) [1]: 1.7; T/C (MDA-MB-231 [2]): 45%; T/C (MDA-MB-231 [3]): 112%; T/C (MDA-MB-231 [4]): 109%; T/C (MDA-MB-231 [5]): 79%; T/C (MCF7 [6]): 1%; T/C (MCF7 [7]): 106%; T/C (MCF7 [8]): 97%; T/C (MCF7 [9]): 36%; inhibition [10]: 38%; inhibition [11]: 30%; inhibition [12]: 14%; inhibition [13]: 20%; Relative uterus weight [14]: 48.5; Relative uterus weight [15]: 45.3; Relative uterus weight [16]: 39.7; Relative uterus weight [17]: 18.2; Relative uterus weight [18]: 19.6; Relative uterus weight [19]: 19.9; Relative uterus weight [21]: 18.2; Relative uterus weight [20]: 42.6

**Q.** Which results are given for CC/C(=C(\c1ccccc1)c1ccc(OCCN(C)C)cc1)c1ccccc1 [TAMOXIFEN]?
**A.** T/C (MCF7 [6]): 18%; T/C (MCF7 [7]): 57%; T/C (MCF7 [8]): 85%; T/C (MCF7 [9]): 43%

**Q.** What does the source list for CCCC1Cc2cc(OC(C)=O)ccc2-c2c(C=O)c3cc(OC(C)=O)ccc3n21 (configuration not stated)?
**A.** relative binding affinity (RBA) [1]: 2.6; T/C (MDA-MB-231 [2]): 9%; T/C (MDA-MB-231 [3]): 106%; T/C (MDA-MB-231 [4]): 109%; T/C (MDA-MB-231 [5]): 43%; T/C (MCF7 [6]): 0%; T/C (MCF7 [7]): 86%; T/C (MCF7 [8]): 99%; T/C (MCF7 [9]): 9%; inhibition [10]: 28%; inhibition [11]: 26%; inhibition [12]: 20%; inhibition [13]: 27%; Relative uterus weight [14]: 41.1; Relative uterus weight [15]: 38.8; Relative uterus weight [16]: 38.5; Relative uterus weight [17]: 21.1; Relative uterus weight [18]: 16.9; Relative uterus weight [19]: 32.9; Relative uterus weight [21]: 24.9; Relative uterus weight [20]: 39.2
